Assay results pooled from the literature.
Protocols differ between the studies behind these lines.
Read-out: cell growth or viability

Nc1ccc(/C=C/C(=O)N2CCc3c(oc4c(-c5ccc(F)cc5)cc(-c5ccc(C(=O)N6CCOCC6)nn5)cc34)C2)cn1
IC50 (U2OS; CCK-8; 72 h): 730 nM

C=CC(=O)N1CCN(c2nc(=O)n(-c3c(C)ccnc3C(C)C)c3nc(-c4c(O)cccc4F)c(F)cc23)[C@@H](C)C1
IC50 (NCI-H1792; ATP luminescence): > 1000 nM

Cc1nc(Nc2ccc3c(c2)/C(=C/c2ccccc2C)C(=O)N3)c2ccccc2n1
IC50 (H22; MTT): 9920 nM

N[C@H]1CC[C@H](N[C@@H]2C[C@H]2c2ccccc2)CC1
IC50 (U2OS; resazurin): 346000 nM

COc1cc2c3c(n(CCCNC(C)C)c(=O)c2cc1OC)-c1nc2c(cc1C3=O)OCO2
IC50 (L-363; MTS; 72 h): 126 nM

Cc1noc2c1-c1ccccc1C(c1ccc(Cl)cc1)=N[C@H]2CC(N)=O
IC50 (NB-4; ATP luminescence; 72 h): 760 nM

Cc1nc(Nc2ccc3c(c2)/C(=C/c2ccccc2)C(=O)N3Cc2ccccc2)c2ccccc2n1
IC50 (H22; MTT): 1080 nM

COc1cc2c3c(n(CCCNCCO)c(=O)c2cc1OC)-c1nc2c(cc1C3=O)OCO2
IC50 (L-363; MTS; 72 h): 154 nM

Nc1ccc(/C=C/C(=O)N2CCc3c(oc4c(-c5ccc(F)cc5)cc(-c5ccc(C(=O)N6CCC(F)(F)CC6)cc5F)cc34)C2)cn1
IC50 (U2OS; CCK-8; 72 h): > 10000 nM

Cc1nc(Nc2ccc3c(c2)/C(=C/c2ccccc2)C(=O)N3C)c2ccccc2n1
IC50 (H22; MTT): 5340 nM

CC1(C)CCC2(CC1)N[C@@H](C(=O)N[C@@H]1CC[C@@H](C(N)=O)OC1)[C@H](c1ccnc(Cl)c1F)[C@]21C(=O)Nc2cc(Cl)ccc21
IC50 (U2OS; resazurin; 72 h): > 2000 nM

COc1cc2ncnc(Nc3ccc4c(c3)/C(=C/c3ccccc3)C(=O)N4C)c2cc1OC
IC50 (H22; MTT): 15100 nM

O=c1c(C=NNC(=S)Nc2ccccc2)coc2ccccc12
IC50 (HeLa; MTT; 24 h): > 100000 nM

Cc1nc(NC(=O)N2CCC[C@H]2C(N)=O)sc1-c1ccnc(C(C)(C)C(F)(F)F)c1
IC50 (H22; MTT): 25400 nM

CN1CCC(NC(=O)c2ccc(-c3cc(-c4ccsc4)c4oc5c(c4c3)CCN(C(=O)/C=C/c3ccc(N)nc3)C5)nn2)C(F)(F)C1 (stereo not drawn)
IC50 (U2OS; CCK-8; 72 h): 1200 nM
